Test results from ChEMBL document CHEMBL2413055, “Synthesis of substituted diphenyl sulfones and their structure-activity relationship with the antagonism of 5-НТ6 receptors” (Bioorg Med Chem, 2013).

Each compound was assayed against T1, 5-hydroxytryptamine receptor 6 (Homo sapiens, UniProt P50406) (assay: Partial agonist activity at recombinant human 5-HT6 receptor expressed in HEK293 cells assessed as induction of intracellular cAMP production after 30 mins).
Assay type: functional, cell-based

T1 sequence (P50406 whole entry): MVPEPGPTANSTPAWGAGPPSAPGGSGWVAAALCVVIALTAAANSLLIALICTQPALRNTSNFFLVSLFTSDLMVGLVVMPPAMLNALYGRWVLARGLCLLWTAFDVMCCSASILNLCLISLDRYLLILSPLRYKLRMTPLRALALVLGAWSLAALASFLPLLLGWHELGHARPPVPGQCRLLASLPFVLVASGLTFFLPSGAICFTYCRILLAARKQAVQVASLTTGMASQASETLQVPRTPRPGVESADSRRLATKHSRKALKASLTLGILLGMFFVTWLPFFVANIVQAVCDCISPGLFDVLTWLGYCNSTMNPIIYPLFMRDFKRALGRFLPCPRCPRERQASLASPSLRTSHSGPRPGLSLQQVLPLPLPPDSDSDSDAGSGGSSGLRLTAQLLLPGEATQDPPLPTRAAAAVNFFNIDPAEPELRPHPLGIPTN

Compound	Activity
CN(C)c1cc(N2CCNCC2)ccc1S(=O)(=O)c1ccccc1	17%

These compounds were tested against T1, 5-hydroxytryptamine receptor 6 (assay: Displacement of [3H]-lysergic acid diethylamide from human 5-HT6 receptor expressed in HEK293 cell membranes after 3.5 hrs).

Compound	Ki
Cc1cc(N2CCNCC2)c2c(c1)N(S(=O)(=O)c1ccccc1Cl)CCO2	0.2 nM

What follows are compounds tested against T1, 5-hydroxytryptamine receptor 6 (assay: Antagonist activity at 5-HT6 receptor (unknown origin)).
How it was run: (§1)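 Human 5-HT6R in HEK cells under a tetracycline-inducible T-REx promoter, induced with 1 µg/mL tetracycline the day before. Cells in HBSS/5 mM HEPES pH 7.4, 0.05% BSA and IBMX, about 4000 per well. IC50 from 4-parameter fit, in duplicate. Ki by Cheng-Prusoff using 5-HT EC50 measured alongside.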

IC50	Compound
2.7 nM	CCNc1cc(N2CCNCC2)ccc1S(=O)(=O)c1ccccc1

What follows are compounds tested against T1, 5-hydroxytryptamine receptor 6 (assay: Antagonist activity at recombinant human 5-HT6 receptor expressed in HEK293 cells assessed as 5-HT-induced intracellular cAMP production after 30 mins).
Assay type: functional, cell-based
How it was run: as §1

Ki	Compound
183 nM	Nc1ccc(S(=O)(=O)c2ccc(N)cc2)cc1 [DAPSONE]
153 nM	CNc1cc(-c2ccccc2)ccc1S(=O)(=O)c1ccccc1
866 nM	COc1ccccc1S(=O)(=O)c1ccccc1
1.65 nM	Nc1cc(N2CCNCC2)ccc1S(=O)(=O)c1ccccc1
491 nM	Nc1ccccc1S(=O)(=O)c1ccccc1
8.3 nM	CC(=O)Nc1cc(N2CCNCC2)ccc1S(=O)(=O)c1ccccc1
48.3 nM	CNc1cc(-c2cccnc2)ccc1S(=O)(=O)c1ccccc1
2040 nM	CN(C)c1ccccc1S(=O)(=O)c1ccccc1
564 nM	Nc1ccc(S(=O)(=O)c2ccc(N)c(N)c2)cc1

Compound	Ki
CN(C)c1cc(N2CCNCC2)ccc1S(=O)(=O)c1ccccc1	30.1 nM
O=S(=O)(c1ccccc1)c1ccc(N2CCNCC2)cc1	10.8 nM
O=S(=O)(c1ccccc1)c1ccccc1 [(PHENYLSULFONYL)BENZENE]	1600 nM
CNc1ccccc1S(=O)(=O)c1ccccc1	24.3 nM
